# Assay results: ChEMBL document CHEMBL1124035, “1-Amino-substituted 4-methyl-5H-pyrido[4,3-b]indoles (gamma-carbolines) as tricyclic analogues of ellipticines: a new class of antineoplastic agents” (1988)
# Columns and labels:
# Mus musculus [1] = experiment: Antitumor activity against P388 leukemia in mice at a dose of 6 mg/kg administered intraperitoneally for 5 days; type: functional; settings: route intraperitoneal
# In short: (§1)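 CDF1 hybrid male or female mice, 10 per group, were inoculated ip on day 0 with 10^6 viable P388 leukemia cells. Drug in distilled water was given ip (0.1 mL/10 g body weight) daily on days 1-5, with vehicle, 5-fluorouracil and BD 84 controls given the same way. T/C = median survival of treated/controls × 100; T/C > 128% counted as significant.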
# Mus musculus [2] = experiment: Antitumor activity against P388 leukemia in mice at a dose of 12 mg/kg administered intraperitoneally for 5 days; type: functional; settings: route intraperitoneal
# In short: (§2)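 CDF1 hybrid male or female mice, 10 per group, were inoculated ip with 10^6 viable P388 cells on day 0. Drugs in distilled water were given ip (0.1 mL/10 g body weight) daily D1-5. Vehicle, 5-fluorouracil and BD 84 were given the same way. T/C = median survival day of treated / controls × 100; T/C > 128% was significant; cures counted at D60.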
# L1210 = experiment: Ability to reduce the cell count to 50% in L1210 culture cells; type: functional; settings: Mus musculus, read-out: ID50 (the source's name)
# In short: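 L1210 cells in exponential growth in RPMI 1640 with 2 mM glutamine, penicillin/streptomycin and 10% FCS, 37 °C, 5% CO2. Drugs dissolved in distilled water were added to cells at 0.8 × 10^5 cells/mL for 48 h, then cells were counted. ID50 is the concentration halving cell proliferation versus controls, from regression of dose-response data; mean of two independent experiments.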
# Calf thymus DNA = experiment: Apparent DNA affinity constant; type: nucleic-acid assay; settings: Bos taurus
# In short: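 Apparent DNA affinity constant was measured by competition with ethidium bromide. Buffer was 20 mM Na2HPO4/NaH2PO4, 0.1 M NaCl, 1 mM EDTA, pH 7.4, with calf thymus DNA at 10 μg/mL. Values are given in 10^6 M⁻¹.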
# Mus musculus [3] = experiment: Antitumor activity against P388 leukemia in mice at a dose of 50 mg/kg administered intraperitoneally for 5 days; type: functional; settings: route intraperitoneal; in short: as §1
# Mus musculus [4] = experiment: Antitumor activity against P388 leukemia in mice at a dose of 100 mg/kg administered intraperitoneally for 5 days; type: functional, organism-based; design: dose 100 mg/kg; in short: as §2
# Mus musculus [5] = experiment: Antitumor activity against P388 leukemia in mice at a dose of 24 mg/kg administered intraperitoneally for 5 days; type: functional; settings: route intraperitoneal; in short: as §1
# Mus musculus [6] = experiment: Antitumor activity against P388 leukemia in mice at a dose of 10 mg/kg administered intraperitoneally for 5 days; type: functional; settings: route intraperitoneal; in short: as §2
# Mus musculus [7] = experiment: Antitumor activity against P388 leukemia in mice at a dose of 2.5 mg/kg administered intraperitoneally for 5 days; type: functional; settings: route intraperitoneal; in short: as §2
# Mus musculus [8] = experiment: Antitumor activity against P388 leukemia in mice at a dose of 20 mg/kg administered intraperitoneally for 5 days; Nontoxic at this dose; type: functional; settings: route intraperitoneal; in short: as §1
# Mus musculus [9] = experiment: Antitumor activity against P388 leukemia in mice at a dose of 5 mg/kg administered intraperitoneally for 5 days; type: functional; settings: route intraperitoneal; in short: as §1
IC50 (L1210) [nM],K aff (Calf thymus DNA) [M⁻¹],SMILES,T/C (Mus musculus [1]) [%],T/C (Mus musculus [2]) [%],T/C (Mus musculus [3]) [%],T/C (Mus musculus [4]),T/C (Mus musculus [5]) [%],T/C (Mus musculus [6]) [%],T/C (Mus musculus [7]) [%],T/C (Mus musculus [8]) [%],T/C (Mus musculus [9]) [%]
720,160000,CCN(CC)CCCNc1ncc(C)c2c1c1ccccc1n2C,105,110,131,Toxic,118,–,–,–,–
190,120000,CN(C)CCCNc1nccc2c1c1cc(O)ccc1n2C,–,–,–,–,–,169,137,173,145
